Compound activity from PubChem.
CHRM4 PAM = human M4 muscarinic receptor positive allosteric modulators, primary screen, CHO-K1 cells, Fluo-8 calcium fluorescence. hit rate 0.4% among 360,000. AID 624126, 2012. activation, % at 3 µM. CHO-K1 hM4/Gqi5, ACh EC20; 0% = ACh EC20, 100% = maximal ACh;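 active means activation above its plate's cutoff, the mean activation of sample wells plus 3 SD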
M4 ag = human M4 muscarinic receptor agonists, primary screen, CHO-K1 cells, Fluo-8 calcium fluorescence; Muscarinic acetylcholine receptor M4 (Homo sapiens), P08173; CHO-K1 hM4/Gqi5; vehicle 0%, full acetylcholine response 100%; activation, % at 3 µM; hit rate 0.14% among 360,000; AID 624127, 2012;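 active means activation above the run mean over all test wells plus 3 SD, cut at about 32% in these data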;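 further: peak over basal fluorescence ratio per well then scaled between controls; 0% = DMSO wells and 100% = acetylcholine at EC100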
OXTR ag = human OXTR agonists, primary screen, fluorescence, CHO-OTR cells, Fluo-8 calcium; Oxytocin receptor (Homo sapiens), P30559; Fluo-8 calcium fluorescence; normalized: DMSO 0%, oxytocin 100%; activation, % at 3 µM; hit rate 0.32% among 320,000; AID 2435, 2010;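 active means activation above the mean of all tested compounds plus 3 SD, cutoff set per screening run, cut at about 20% in these data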;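 further: peak over basal fluorescence ratio from a 100 s FLIPR kinetic read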
Target sequence (P30559 whole entry, looked up): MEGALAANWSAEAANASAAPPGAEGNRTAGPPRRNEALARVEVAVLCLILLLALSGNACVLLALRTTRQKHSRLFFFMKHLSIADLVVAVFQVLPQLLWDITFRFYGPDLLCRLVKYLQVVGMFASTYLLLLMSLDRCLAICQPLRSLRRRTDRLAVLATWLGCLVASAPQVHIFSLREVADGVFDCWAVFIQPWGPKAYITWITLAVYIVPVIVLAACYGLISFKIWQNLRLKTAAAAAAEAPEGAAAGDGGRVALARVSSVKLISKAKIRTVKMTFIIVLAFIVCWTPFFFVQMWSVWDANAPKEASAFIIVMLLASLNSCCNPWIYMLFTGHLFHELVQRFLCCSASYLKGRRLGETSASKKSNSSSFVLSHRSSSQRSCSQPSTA
M4 antag = human M4 muscarinic receptor antagonists, primary screen, CHO cells, Fluo-8 calcium fluorescence; Muscarinic acetylcholine receptor M4 (Homo sapiens), P08173; CHO-hM4 cells, ACh EC80; inhibition, % at 3 µM; hit rate 0.73% among 360,000;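 active means inhibition above its plate's cutoff, the mean inhibition of sample wells plus 3 SD, cut at about 27% in these data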;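 further: 0% = acetylcholine EC80 with DMSO and 100% = DMSO without agonist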
V1aR counter = agonists of human V1a receptor, primary screen, counter-screen for OXTR agonist project, fluorescence, CHO-V1R cells. Vasopressin V1a receptor (Homo sapiens), P37288. Fluo-8 calcium fluorescence, agonist mode; 0% DMSO, 100% 3 nM vasopressin. hit rate 0.25% among 320,000. activation, % at 3 µM;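 active means activation above the mean activation of all tested compounds plus 3 SD, per screening run, cut at about 20% in these data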;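 further: signal is peak over basal fluorescence ratio across a 100 second FLIPR read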
OXTR potentiator = human OXTR potentiators, primary screen, fluorescence, CHO-OTR cells, Fluo-8 calcium. Oxytocin receptor (Homo sapiens), P30559. Fluo-8 calcium fluorescence, potentiator mode; 0% = oxytocin EC15, 100% = EC100. activation, % at 3 µM. hit rate 0.061% among 320,000. AID 2445, 2010;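 active means activation above that plate's cutoff, the mean activation of tested compounds plus 3 SD, cut at about 6.6% in these data, passing the limit was not always enough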;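 further: 100% uses oxytocin at 75 nM as the full agonist control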
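Assay system: CHO cell line stably expressing human OTR | Also added: Oxytocin at about EC15, sub-maximal agonist stimulus | Times: Compound 6 min at room temperature before oxytocin, 100 s read | Measured by: Fluo-8 intracellular calcium fluorescence, ex 470-495, em 515-575 nm | Controls: EC15 oxytocin alone as 0%, 75 nM oxytocin as 100%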
* = called active by the depositor; nt = not tested or not shown. Compounds with a hit are over-represented: about 1.5% of the library has one in this group of screens.

SMILES	CHRM4 PAM	M4 ag	OXTR ag	M4 antag	V1aR counter	OXTR potentiator
CCC1CCCCN1C(=O)Cn1nc([N+](=O)[O-])c(Cl)c1C (stereo unspecified)	-6	1	-1	8	1	-5
CC(C)c1nnc(NC(=O)c2ccc(N3C(=O)CCC3=O)cc2)s1	-1	1	0	-18	0	-8
O=C1C2CSCN2C(=O)CN1CCCN1CCN(C(c2ccccc2)c2ccccc2)CC1 (stereo unspecified)	-16	1	0	32*	0	-4
CC1(C(=O)NS(=O)(=O)C2CC2)CCCN(C(=O)c2ccc(F)cc2Cl)C1 (stereo unspecified)	5	0	nt	-1	nt	nt
CCN(CC(=O)Nc1c(F)cccc1F)C(=O)c1ccc2ccccc2n1	0	2	0	-5	0	4
COc1cccc(C(C)(O)c2nc(-c3ccc(N(C)C)cc3)cs2)c1 (stereo unspecified)	-5	10	nt	16	nt	nt
C/C(CC1CC(COCC(C)C)OC1=O)=N\Nc1nc(-c2ccccc2)cs1 (stereo unspecified)	-1	1	-1	30*	6	-2
CC[C@@H](C)[C@H](NC(=O)OCc1ccccc1)c1nnc([C@@H](NC(=O)OCc2ccccc2)[C@@H](C)CC)o1	6	0	7	-14	5	-12
CCn1cc(C(=O)NCc2ccco2)c(=O)c2ccc(C)nc21	19*	1	-1	-22	-1	-2
CN(CC(=O)Nc1cccc(F)c1)C(=O)CCC1CCCCC1	18*	2	-2	-3	-1	-10
Oc1ccc(Cl)cc1Cc1cc(Cl)ccc1O	-15	26	6	27*	4	-9
O=C1CSC(c2ccccc2)N1c1ccc([N+](=O)[O-])cc1 (stereo unspecified)	-14	0	0	33*	-2	0
COc1cccc(C(=O)Cn2c(Br)nc3c2c(=O)n(C)c(=O)n3C)c1	6	2	2	6	3	-3
COc1cccc(OCCNS(=O)(=O)c2ccccc2[N+](=O)[O-])c1	0	2	3	0	3	-7
O=C(CCC1CCCC1)NCc1cccs1	20*	0	-2	21	-1	-7
CC12CCC(=O)C=C1CCC1C2C(O)CC2(C)C(c3csc(N)n3)CCC12 (stereo unspecified)	-9	12	nt	5	nt	nt
O=S(=O)(CCc1nc2ccccc2[nH]1)c1ccc(Cl)cc1	23*	2	0	-10	0	-11
CCOC(=O)CSc1nc(C)nc2c1sc1nc(C)c(C(C)=O)c(-c3ccc(OC)cc3)c12	20*	1	0	8	2	-14
COc1ccc(NC(=O)c2cccc(N3C(=O)C4C5C=CC(C6CC56)C4C3=O)c2)cc1 (stereo unspecified)	-11	22	7	-3	15	-5
CCn1nccc1NC(=O)c1csc([C@@H]2C[C@H](O)[C@@H](CO)O2)n1	7	0	nt	-13	nt	nt
CCN(C(=O)COC(=O)c1cc2ccccc2cc1OC)c1c(N)n(Cc2ccccc2)c(=O)[nH]c1=O	22*	1	nt	-13	nt	nt
CCC1(c2ccc(F)cc2)NC(=O)N(CC(=O)N2CCc3ccccc32)C1=O (stereo unspecified)	-2	32	29*	-10	27*	-15
NC(=O)c1nsc(C(=O)N(c2ccc3c(c2)OCO3)C(C(=O)NCC2CCCO2)c2ccc(F)cc2)c1N (stereo unspecified)	24*	15	2	20	1	-6
Cc1ccc2c(c1)cc1c(=O)n(CC(=O)NCCCc3ccccc3)nc(C)n12	-10	19	0	32*	0	-5
CCCCC1CC2=C(C(=O)OC(C)(C)O2)C(c2ccc(F)cc2)O1 (stereo unspecified)	-3	-4	nt	-1	nt	nt
SMILES	CHRM4 PAM	M4 ag	OXTR ag	M4 antag	V1aR counter	OXTR potentiator
COc1ccc(CN(C)C(=O)/C=C/[C@H]2O[C@@H](n3cnc4c(N)ncnc43)[C@H](O)[C@@H]2O)cc1OC	12	0	nt	-16	nt	nt
CCN1/C(=C/c2ccc3ccccc3[n+]2CC)C=Cc2ccccc21	-12	7	5	45*	3	-7
COc1ccccc1CN(C(=O)c1cnccn1)C(C(=O)NC1CCCCC1)c1cc(OC)c(OC)c(OC)c1 (stereo unspecified)	3	1	0	-2	0	-20
C#CCn1c2ccccc2c(=O)n1CCOc1ccccc1OC	2	2	nt	-4	nt	nt
CCCCOCCCNC(=O)C[C@@H]1C[C@@]2(C(=O)OCC)CCCC=C2N(Cc2ccc(Cl)cc2Cl)C1=O	3	0	nt	0	nt	nt
Cc1noc(C)c1S(=O)(=O)N1CCCCC1c1cc(C(=O)Nc2cccc3c2CCCC3)no1 (stereo unspecified)	-9	-1	nt	-12	nt	nt
Cc1cccc2sc(NC(=O)C3CCN(S(=O)(=O)c4cc([N+](=O)[O-])ccc4Cl)CC3)nc12	-24	11	3	29*	2	-10
COc1cc(/C=N/N2C(=O)CSC2=S)ccc1O	0	7	15	-6	12	-18
Cc1ccc(-c2c(C(=O)N/N=C/c3ccsc3)nnn2-c2nonc2N)cc1	-6	8	39*	-8	36*	-20
CCc1ccc(/C=N/NC(=O)c2nnn(-c3nonc3N)c2C(C)C)cc1	11	4	55*	-3	47*	-6
CCN1C(=O)[C@H]2[C@H]3CN=C(SCC(=O)c4ccccc4)N3[C@@](CC)(C(=O)OC)[C@H]2C1=O	4	2	nt	-1	nt	nt
CS(=O)(=O)c1ccccc1-c1nnc(NC(=O)c2ccco2)o1	-4	0	1	39*	2	-7
CC(C)(C)OC(=O)NCCCCCNC(=O)c1nc[nH]c1C(=O)NCc1ccc(CNC(=O)OC(C)(C)C)cc1	-17	34*	6	54*	7	-8
CCCCOc1ccc(C(=O)Nc2cccc(C)n2)cc1	6	8	0	94*	1	0
CC1=CC2=NC(=O)/C(=C/c3coc4ccc(Cl)cc4c3=O)C(=N)N2O1	-14	45*	55*	23	34*	-19
CSCCC(NS(=O)(=O)c1ccc(C)cc1)C(=O)N1CCN(S(=O)(=O)c2ccc(F)cc2)CC1 (stereo unspecified)	2	5	0	-18	-1	-2
